Experimental data from ChEMBL document CHEMBL4229333, “Effects of rigidity on the selectivity of protein kinase inhibitors” (Eur J Med Chem, 2018).

Legend:
[1] = molecular target: Tyrosine-protein kinase Yes (Homo sapiens) (UniProt P07947); assay: Inhibition of YES (unknown origin) at 1 uM by mobility shift microfluidics platform based assay relative to control
[2] = molecular target: Calcium/calmodulin-dependent protein kinase type II subunit beta (Homo sapiens) (UniProt Q13554); assay: Inhibition of CAMK2B (unknown origin) at 1 uM by mobility shift microfluidics platform based assay relative to control
[3] = molecular target: Tyrosine-protein kinase Mer (Homo sapiens) (UniProt Q12866); assay: Inhibition of MER (unknown origin) at 1 uM by mobility shift microfluidics platform based assay relative to control
[4] = molecular target: Tyrosine-protein kinase Fgr (Homo sapiens) (UniProt P09769); assay: Inhibition of FGR (unknown origin) at 1 uM by mobility shift microfluidics platform based assay relative to control
[5] = molecular target: Homeodomain-interacting protein kinase 1 (Homo sapiens) (UniProt Q86Z02); assay: Inhibition of HIPK1 (unknown origin) at 1 uM by mobility shift microfluidics platform based assay relative to control
[6] = molecular target: Serine/threonine-protein kinase Sgk1 (Homo sapiens) (UniProt O00141); assay: Inhibition of SGK1 (unknown origin) at 1 uM by mobility shift microfluidics platform based assay relative to control
[7] = molecular target: Tyrosine-protein kinase Fyn (Homo sapiens) (UniProt P06241); assay: Inhibition of FYN (unknown origin) at 1 uM by mobility shift microfluidics platform based assay relative to control
Sequence of Tyrosine-protein kinase Fyn (Homo sapiens) (P06241 2-537 limits assumed): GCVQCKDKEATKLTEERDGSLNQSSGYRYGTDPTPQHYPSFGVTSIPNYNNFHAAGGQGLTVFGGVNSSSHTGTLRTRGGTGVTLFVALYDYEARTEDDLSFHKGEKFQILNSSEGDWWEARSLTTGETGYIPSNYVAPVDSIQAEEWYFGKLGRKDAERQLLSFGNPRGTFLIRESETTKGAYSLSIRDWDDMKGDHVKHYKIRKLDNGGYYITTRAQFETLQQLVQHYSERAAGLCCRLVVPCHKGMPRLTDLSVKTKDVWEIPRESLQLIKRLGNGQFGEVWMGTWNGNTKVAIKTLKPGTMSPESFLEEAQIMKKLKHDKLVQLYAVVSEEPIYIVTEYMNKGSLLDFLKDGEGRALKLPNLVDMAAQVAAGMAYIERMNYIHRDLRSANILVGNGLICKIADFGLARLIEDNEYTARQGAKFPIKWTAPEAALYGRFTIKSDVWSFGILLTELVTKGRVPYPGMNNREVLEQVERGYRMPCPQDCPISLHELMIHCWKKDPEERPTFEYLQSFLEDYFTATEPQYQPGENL

[8] = molecular target: Mitogen-activated protein kinase 1 (Homo sapiens) (UniProt P28482); assay: Inhibition of MAPK1 (unknown origin) at 1 uM by mobility shift microfluidics platform based assay relative to control
Sequence of Mitogen-activated protein kinase 1 (Homo sapiens) (P28482 whole entry): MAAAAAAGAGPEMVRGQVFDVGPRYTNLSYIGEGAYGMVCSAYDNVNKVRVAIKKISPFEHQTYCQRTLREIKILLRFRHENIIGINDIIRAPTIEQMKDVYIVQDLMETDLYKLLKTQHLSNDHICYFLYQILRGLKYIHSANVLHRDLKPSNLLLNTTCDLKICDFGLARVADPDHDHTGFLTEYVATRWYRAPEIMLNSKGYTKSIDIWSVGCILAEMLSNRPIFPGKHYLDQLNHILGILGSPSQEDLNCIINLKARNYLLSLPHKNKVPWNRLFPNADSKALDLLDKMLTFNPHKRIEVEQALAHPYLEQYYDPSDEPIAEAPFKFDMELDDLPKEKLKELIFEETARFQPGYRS

[9] = molecular target: Cytoplasmic tyrosine-protein kinase BMX (Homo sapiens) (UniProt P51813); assay: Inhibition of BMX (unknown origin) at 1 uM by mobility shift microfluidics platform based assay relative to control
[10] = molecular target: Calcium/calmodulin-dependent protein kinase type II subunit alpha (Homo sapiens) (UniProt Q9UQM7); assay: Inhibition of CAMK2A (unknown origin) at 1 uM by mobility shift microfluidics platform based assay relative to control
[11] = Apparent permeability from basolateral to apical side in human Caco2 cells in absence of P-gp inhibitor by LC-MS/MS analysis; format: ADME, cell-based; conditions: Caco-2
Outline: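 Caco-2 monolayer permeability, measured apical-to-basolateral and basolateral-to-apical. Compound concentrations were quantified by LC-MS/MS, and apparent permeability coefficients (Papp, cm/s) were calculated from them.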

[12] = molecular target: Serine/threonine-protein kinase Nek7 (Homo sapiens) (UniProt Q8TDX7); assay: Inhibition of NEK7 (unknown origin) at 1 uM by mobility shift microfluidics platform based assay relative to control
[13] = molecular target: Serine/threonine-protein kinase Chk2 (Homo sapiens) (UniProt O96017); assay: Inhibition of CHEK2 (unknown origin) at 1 uM by mobility shift microfluidics platform based assay relative to control
Sequence of Serine/threonine-protein kinase Chk2 (Homo sapiens) (O96017 whole entry): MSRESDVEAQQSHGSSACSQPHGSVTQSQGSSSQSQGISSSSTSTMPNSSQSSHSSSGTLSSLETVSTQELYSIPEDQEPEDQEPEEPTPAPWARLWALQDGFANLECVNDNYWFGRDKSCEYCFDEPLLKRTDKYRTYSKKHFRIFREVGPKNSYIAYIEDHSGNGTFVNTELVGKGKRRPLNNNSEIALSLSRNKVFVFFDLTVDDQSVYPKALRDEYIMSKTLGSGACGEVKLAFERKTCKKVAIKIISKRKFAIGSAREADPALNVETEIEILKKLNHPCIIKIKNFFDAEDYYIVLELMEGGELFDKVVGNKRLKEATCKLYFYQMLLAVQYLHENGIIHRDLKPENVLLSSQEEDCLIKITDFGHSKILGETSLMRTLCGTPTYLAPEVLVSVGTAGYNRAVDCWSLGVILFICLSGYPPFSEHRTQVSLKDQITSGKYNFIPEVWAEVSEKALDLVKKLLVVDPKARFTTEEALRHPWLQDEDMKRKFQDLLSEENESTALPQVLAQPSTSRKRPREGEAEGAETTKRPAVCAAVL

[14] = molecular target: Insulin receptor (Homo sapiens) (UniProt P06213); assay: Inhibition of INSR (unknown origin) at 1 uM by mobility shift microfluidics platform based assay relative to control
[15] = molecular target: ALK tyrosine kinase receptor (Homo sapiens) (UniProt Q9UM73); assay: Inhibition of ALK (unknown origin) at 1 uM by mobility shift microfluidics platform based assay relative to control
[16] = molecular target: Platelet-derived growth factor receptor alpha (Homo sapiens) (UniProt P16234); assay: Inhibition of PDGFR-alpha (unknown origin) at 1 uM by mobility shift microfluidics platform based assay relative to control
[17] = molecular target: Tyrosine-protein kinase Lyn (Homo sapiens) (UniProt P07948); assay: Inhibition of LYNA (unknown origin) at 1 uM by mobility shift microfluidics platform based assay relative to control
[18] = molecular target: Serine/threonine-protein kinase DCLK2 (Homo sapiens) (UniProt Q8N568); assay: Inhibition of DCAMKL2 (unknown origin) at 1 uM by mobility shift microfluidics platform based assay relative to control
Sequence of Serine/threonine-protein kinase DCLK2 (Homo sapiens) (Q8N568 whole entry): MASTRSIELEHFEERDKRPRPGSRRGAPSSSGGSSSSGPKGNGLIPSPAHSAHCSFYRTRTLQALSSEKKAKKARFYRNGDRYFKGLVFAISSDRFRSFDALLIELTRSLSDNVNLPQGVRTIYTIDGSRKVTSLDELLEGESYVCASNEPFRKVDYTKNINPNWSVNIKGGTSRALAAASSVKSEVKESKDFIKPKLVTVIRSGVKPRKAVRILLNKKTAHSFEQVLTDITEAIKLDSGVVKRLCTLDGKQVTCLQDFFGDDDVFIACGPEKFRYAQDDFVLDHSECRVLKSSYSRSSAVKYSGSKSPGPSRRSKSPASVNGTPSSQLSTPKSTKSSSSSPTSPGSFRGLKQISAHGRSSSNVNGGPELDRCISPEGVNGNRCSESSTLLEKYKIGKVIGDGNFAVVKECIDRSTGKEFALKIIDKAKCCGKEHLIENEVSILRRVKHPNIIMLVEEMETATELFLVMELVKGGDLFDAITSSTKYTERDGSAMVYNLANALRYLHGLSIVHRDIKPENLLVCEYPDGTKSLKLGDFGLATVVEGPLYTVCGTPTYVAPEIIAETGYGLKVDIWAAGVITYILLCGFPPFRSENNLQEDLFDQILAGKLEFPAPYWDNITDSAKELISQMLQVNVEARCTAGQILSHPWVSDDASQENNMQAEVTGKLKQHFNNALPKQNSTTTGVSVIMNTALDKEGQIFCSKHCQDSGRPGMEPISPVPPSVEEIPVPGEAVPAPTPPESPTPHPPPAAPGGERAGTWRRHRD

[19] = molecular target: Tyrosine-protein kinase receptor TYRO3 (Homo sapiens) (UniProt Q06418); assay: Inhibition of TYRO3 (unknown origin) at 1 uM by mobility shift microfluidics platform based assay relative to control
[20] = molecular target: Serine/threonine-protein kinase pim-3 (Homo sapiens) (UniProt Q86V86); assay: Inhibition of PIM3 (unknown origin) at 1 uM by mobility shift microfluidics platform based assay relative to control
[21] = molecular target: Calcium/calmodulin-dependent protein kinase type II subunit gamma (Homo sapiens) (UniProt Q13555); assay: Inhibition of CAMK2G (unknown origin) at 1 uM by mobility shift microfluidics platform based assay relative to control
[22] = molecular target: Mitogen-activated protein kinase 10 (Homo sapiens) (UniProt P53779); assay: Inhibition of JNK3 (unknown origin) at 1 uM by mobility shift microfluidics platform based assay relative to control
[23] = molecular target: NT-3 growth factor receptor (Homo sapiens) (UniProt Q16288); assay: Inhibition of TRKC (unknown origin) at 1 uM by mobility shift microfluidics platform based assay relative to control
[24] = molecular target: cGMP-dependent protein kinase 1 (Homo sapiens) (UniProt Q13976); assay: Inhibition of PRKG1 (unknown origin) at 1 uM by mobility shift microfluidics platform based assay relative to control
Sequence of cGMP-dependent protein kinase 1 (Homo sapiens) (Q13976 whole entry): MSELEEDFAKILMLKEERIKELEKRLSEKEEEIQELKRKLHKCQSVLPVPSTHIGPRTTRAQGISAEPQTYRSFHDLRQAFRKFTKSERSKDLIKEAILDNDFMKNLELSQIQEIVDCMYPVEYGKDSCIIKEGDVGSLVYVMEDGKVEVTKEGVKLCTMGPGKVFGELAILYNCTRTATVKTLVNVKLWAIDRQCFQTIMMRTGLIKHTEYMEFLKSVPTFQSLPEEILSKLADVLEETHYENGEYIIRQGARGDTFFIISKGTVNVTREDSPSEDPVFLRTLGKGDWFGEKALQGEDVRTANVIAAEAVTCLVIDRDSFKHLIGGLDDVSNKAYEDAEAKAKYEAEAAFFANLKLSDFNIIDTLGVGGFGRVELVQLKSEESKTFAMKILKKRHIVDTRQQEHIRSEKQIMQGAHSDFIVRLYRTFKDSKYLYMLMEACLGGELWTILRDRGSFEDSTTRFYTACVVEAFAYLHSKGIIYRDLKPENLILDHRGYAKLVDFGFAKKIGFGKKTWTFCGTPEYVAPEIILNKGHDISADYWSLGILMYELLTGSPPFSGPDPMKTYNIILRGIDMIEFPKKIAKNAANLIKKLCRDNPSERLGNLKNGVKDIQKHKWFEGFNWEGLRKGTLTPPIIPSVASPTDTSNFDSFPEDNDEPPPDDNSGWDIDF

[25] = molecular target: Dual specificity protein kinase CLK3 (Homo sapiens) (UniProt P49761); assay: Inhibition of CLK3 (unknown origin) at 1 uM by mobility shift microfluidics platform based assay relative to control
[26] = molecular target: Non-receptor tyrosine-protein kinase TNK1 (Homo sapiens) (UniProt Q13470); assay: Inhibition of TNK1 (unknown origin) at 1 uM by mobility shift microfluidics platform based assay relative to control
[27] = molecular target: Serine/threonine-protein kinase Nek2 (Homo sapiens) (UniProt P51955); assay: Inhibition of NEK2 (unknown origin) at 1 uM by mobility shift microfluidics platform based assay relative to control
Sequence of Serine/threonine-protein kinase Nek2 (Homo sapiens) (P51955 whole entry): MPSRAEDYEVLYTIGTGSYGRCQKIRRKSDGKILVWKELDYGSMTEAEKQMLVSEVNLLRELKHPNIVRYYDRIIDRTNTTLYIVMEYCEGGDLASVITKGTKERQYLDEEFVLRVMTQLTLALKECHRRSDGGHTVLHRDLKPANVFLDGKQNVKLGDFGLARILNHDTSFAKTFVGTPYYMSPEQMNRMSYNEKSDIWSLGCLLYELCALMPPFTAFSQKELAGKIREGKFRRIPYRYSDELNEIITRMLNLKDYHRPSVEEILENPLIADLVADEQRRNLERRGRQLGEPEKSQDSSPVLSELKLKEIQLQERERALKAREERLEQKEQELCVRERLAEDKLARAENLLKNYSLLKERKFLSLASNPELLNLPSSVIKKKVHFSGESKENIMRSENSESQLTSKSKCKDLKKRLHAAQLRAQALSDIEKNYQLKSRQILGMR

[28] = molecular target: Mitogen-activated protein kinase 9 (Homo sapiens) (UniProt P45984); assay: Inhibition of JNK2 (unknown origin) at 1 uM by mobility shift microfluidics platform based assay relative to control
[29] = molecular target: Tyrosine-protein kinase JAK2 (Homo sapiens) (UniProt O60674); assay: Inhibition of JAK2 (unknown origin) at 1 uM by mobility shift microfluidics platform based assay relative to control
[30] = molecular target: Mitogen-activated protein kinase 14 (Homo sapiens) (UniProt Q16539); assay: Inhibition of P38-alpha (unknown origin) at 1 uM by mobility shift microfluidics platform based assay relative to control
Sequence of Mitogen-activated protein kinase 14 (Homo sapiens) (Q16539 whole entry): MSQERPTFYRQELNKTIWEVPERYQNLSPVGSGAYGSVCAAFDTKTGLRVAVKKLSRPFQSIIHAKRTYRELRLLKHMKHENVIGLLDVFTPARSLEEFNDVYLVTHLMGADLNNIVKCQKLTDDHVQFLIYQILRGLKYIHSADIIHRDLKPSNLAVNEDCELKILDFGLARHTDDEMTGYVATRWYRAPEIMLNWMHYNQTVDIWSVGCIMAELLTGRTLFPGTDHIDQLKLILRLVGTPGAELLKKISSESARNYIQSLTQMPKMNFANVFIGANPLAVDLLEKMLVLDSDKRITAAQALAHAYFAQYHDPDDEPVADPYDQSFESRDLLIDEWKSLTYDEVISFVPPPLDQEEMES

[31] = molecular target: Ephrin type-A receptor 4 (Homo sapiens) (UniProt P54764); assay: Inhibition of EPH-A4 (unknown origin) at 1 uM by mobility shift microfluidics platform based assay relative to control
Sequence of Ephrin type-A receptor 4 (Homo sapiens) (P54764 whole entry): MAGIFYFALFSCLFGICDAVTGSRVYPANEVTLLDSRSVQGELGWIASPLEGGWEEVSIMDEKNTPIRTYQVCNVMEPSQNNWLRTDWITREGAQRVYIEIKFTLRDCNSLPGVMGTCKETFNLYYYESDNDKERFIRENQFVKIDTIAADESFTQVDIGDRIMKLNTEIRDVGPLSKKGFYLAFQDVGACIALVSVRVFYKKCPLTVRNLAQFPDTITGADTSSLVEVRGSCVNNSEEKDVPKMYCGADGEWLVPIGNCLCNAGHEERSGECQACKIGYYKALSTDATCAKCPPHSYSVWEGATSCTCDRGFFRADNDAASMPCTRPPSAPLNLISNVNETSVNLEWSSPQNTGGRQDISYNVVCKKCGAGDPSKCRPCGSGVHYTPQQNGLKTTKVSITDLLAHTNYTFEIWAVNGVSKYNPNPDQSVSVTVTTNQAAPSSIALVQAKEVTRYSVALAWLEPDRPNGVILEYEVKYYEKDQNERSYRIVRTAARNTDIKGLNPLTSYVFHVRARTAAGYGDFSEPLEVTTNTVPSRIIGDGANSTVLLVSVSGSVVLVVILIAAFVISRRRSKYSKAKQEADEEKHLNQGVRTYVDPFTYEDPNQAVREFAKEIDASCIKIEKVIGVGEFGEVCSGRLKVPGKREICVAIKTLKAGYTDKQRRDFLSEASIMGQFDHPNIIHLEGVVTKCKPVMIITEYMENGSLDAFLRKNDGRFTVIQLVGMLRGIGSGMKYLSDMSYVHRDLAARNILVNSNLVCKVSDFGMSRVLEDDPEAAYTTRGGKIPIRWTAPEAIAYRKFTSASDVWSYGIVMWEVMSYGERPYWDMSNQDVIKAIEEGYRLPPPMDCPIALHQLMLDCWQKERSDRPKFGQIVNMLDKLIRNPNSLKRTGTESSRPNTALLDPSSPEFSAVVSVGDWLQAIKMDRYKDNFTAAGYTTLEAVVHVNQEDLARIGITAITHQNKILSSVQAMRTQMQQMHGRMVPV

[32] = molecular target: Non-receptor tyrosine-protein kinase TYK2 (Homo sapiens) (UniProt P29597); assay: Inhibition of TYK2 (unknown origin) at 1 uM by mobility shift microfluidics platform based assay relative to control
[33] = molecular target: Serine/threonine-protein kinase PAK 3 (Homo sapiens) (UniProt O75914); assay: Inhibition of PAK3 (unknown origin) at 1 uM by mobility shift microfluidics platform based assay relative to control

An inhibition [1] of 101%, an inhibition [2] of 1% and an inhibition [3] of 6% were found for `CC(C)n1nc(C#Cc2cccc(NC(=O)c3cccc(C(F)(F)F)c3)c2)c2c(N)ncnc21` in this work. For the same compound, the inhibition [4] was 99%, the inhibition [5] was -3% and the inhibition [6] was -1%. For the same compound, the inhibition [7] was 101%, the inhibition [8] was 0% and the inhibition [9] was 98%. It also gave an inhibition [10] of 3%, a Papp B→A [11] of 1 ×10⁻⁶ cm/s and an inhibition [12] of 1%. The inhibition [13] was 3%, the inhibition [14] was 12% and the inhibition [15] was 6%. It also gave an inhibition [16] of 100%, an inhibition [17] of 99% and an inhibition [18] of 0%. It also gave an inhibition [19] of 67%, an inhibition [20] of 0% and an inhibition [21] of 0%. It also gave an inhibition [22] of -8%, an inhibition [23] of 59% and an inhibition [24] of 1%. It also gave an inhibition [25] of -1%, an inhibition [26] of 84% and an inhibition [27] of -1%. The inhibition [28] was 26%, the inhibition [29] was 77% and the inhibition [30] was 70%. It also gave an inhibition [31] of 99%, an inhibition [32] of 31% and an inhibition [33] of 2%.
An inhibition [1] of 88%, an inhibition [2] of 5% and an inhibition [3] of 0% were found for `CC(C)n1nc(C#Cc2cccc3cc(-c4cccc(C(F)(F)F)c4)ncc23)c2c(N)ncnc21` in this work. For the same compound, the inhibition [4] was 71%, the inhibition [5] was -2% and the inhibition [6] was 0%. For the same compound, the inhibition [7] was 85%, the inhibition [8] was 2% and the inhibition [9] was 36%. For the same compound, the inhibition [10] was 6%, the Papp B→A [11] was 2.6 ×10⁻⁶ cm/s and the inhibition [12] was -2%. For the same compound, the inhibition [13] was -4%, the inhibition [14] was 5% and the inhibition [15] was 1%. The inhibition [16] was 94%, the inhibition [17] was 95% and the inhibition [18] was -1%. It also gave an inhibition [19] of 2%, an inhibition [20] of 1% and an inhibition [21] of 2%. The inhibition [22] was 5%, the inhibition [23] was 14% and the inhibition [24] was 1%. For the same compound, the inhibition [25] was 6%, the inhibition [26] was 19% and the inhibition [27] was 0%. The inhibition [28] was 8%, the inhibition [29] was 3% and the inhibition [30] was 15%. For the same compound, the inhibition [31] was 95%, the inhibition [32] was 2% and the inhibition [33] was 1%.
